Experimental data published in ChEMBL document CHEMBL5143681, “Clerodane Diterpenes from Casearia corymbosa as Allosteric GABAA Receptor Modulators” (J Nat Prod, 2022).
Active and inactive are the calls of the source. No cut-off for these calls is given here.

Assays:
Type in all cases: cell-based
[1] = molecular target: T1, GABA-A receptor; alpha-1/beta-2/gamma-2 (Homo sapiens, UniProt P14867+P18507+P47870); assay: Positive allosteric modulation of GABAA alpha1beta2gamma2 receptor (unknown origin) stably expressed in CHO cells assessed as activation of GABA-induced response in presence of GABA by FLIPR assay
T1 sequence (P14867 whole entry): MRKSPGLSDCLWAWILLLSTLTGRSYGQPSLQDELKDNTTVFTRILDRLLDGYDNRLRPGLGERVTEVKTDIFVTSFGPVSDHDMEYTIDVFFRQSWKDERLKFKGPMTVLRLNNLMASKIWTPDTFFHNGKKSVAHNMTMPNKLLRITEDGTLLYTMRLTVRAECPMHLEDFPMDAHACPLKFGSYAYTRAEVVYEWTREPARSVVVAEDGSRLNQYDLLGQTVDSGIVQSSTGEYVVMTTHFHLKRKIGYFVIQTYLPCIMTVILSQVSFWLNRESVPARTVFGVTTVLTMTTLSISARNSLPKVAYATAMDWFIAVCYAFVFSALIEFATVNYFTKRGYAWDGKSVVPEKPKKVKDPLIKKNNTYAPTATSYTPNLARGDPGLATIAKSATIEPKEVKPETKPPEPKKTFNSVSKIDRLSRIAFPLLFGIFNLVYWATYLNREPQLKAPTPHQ
T1 sequence (P47870 whole entry): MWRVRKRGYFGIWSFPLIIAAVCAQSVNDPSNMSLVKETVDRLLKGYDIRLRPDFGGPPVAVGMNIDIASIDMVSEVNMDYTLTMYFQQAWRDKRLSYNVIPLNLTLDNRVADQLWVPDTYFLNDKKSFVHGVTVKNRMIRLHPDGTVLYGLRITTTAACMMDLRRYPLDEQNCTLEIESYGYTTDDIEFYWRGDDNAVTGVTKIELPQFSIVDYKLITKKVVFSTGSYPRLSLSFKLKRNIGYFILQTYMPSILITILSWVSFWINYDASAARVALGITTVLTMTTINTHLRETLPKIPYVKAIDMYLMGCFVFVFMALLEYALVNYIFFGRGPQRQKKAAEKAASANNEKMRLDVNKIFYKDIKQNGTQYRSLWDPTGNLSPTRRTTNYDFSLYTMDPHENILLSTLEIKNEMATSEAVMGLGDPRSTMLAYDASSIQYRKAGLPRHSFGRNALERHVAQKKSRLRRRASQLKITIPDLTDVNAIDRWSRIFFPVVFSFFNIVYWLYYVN
T1 sequence (P18507 whole entry): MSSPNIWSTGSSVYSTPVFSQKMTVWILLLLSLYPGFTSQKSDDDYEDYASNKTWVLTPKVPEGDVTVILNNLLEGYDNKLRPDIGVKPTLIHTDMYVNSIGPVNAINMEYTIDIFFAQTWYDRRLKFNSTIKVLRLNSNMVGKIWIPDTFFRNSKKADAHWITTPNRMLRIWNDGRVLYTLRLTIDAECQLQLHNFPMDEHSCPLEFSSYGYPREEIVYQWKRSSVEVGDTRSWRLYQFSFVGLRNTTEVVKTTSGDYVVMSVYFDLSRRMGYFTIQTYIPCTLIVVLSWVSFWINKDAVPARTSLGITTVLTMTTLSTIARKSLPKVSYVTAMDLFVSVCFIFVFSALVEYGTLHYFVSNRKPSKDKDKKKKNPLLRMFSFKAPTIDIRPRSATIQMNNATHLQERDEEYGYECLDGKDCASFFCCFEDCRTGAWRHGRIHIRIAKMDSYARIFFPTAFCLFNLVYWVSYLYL

[2] = molecular target: T2, GABA-A receptor; alpha-1/beta-2/gamma-2 (Homo sapiens) (UniProt P14867+P47870+P18507); assay: Positive allosteric modulation of GABAA alpha1beta2gamma2 receptor (unknown origin) stably expressed in CHO cells assessed as activation of GABA-induced response at 5 uM in presence of flumazenil by FLIPR assay; conditions: filed as positive allosteric modulator
Outline: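 For the benzodiazepine-site test, α1β2γ2-CHO cells in the FLIPR membrane-potential assay received compound at 5 μM plus flumazenil at 0.001–10 μM, with 2 μM GABA added at 295 s. Activation was the fluorescence change at 270–330 s, normalized to 200 μM GABA. Controls were 2 μM GABA, 200 μM GABA and 0.2% DMSO.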

[3] = molecular target: T2, GABA-A receptor; alpha-1/beta-2/gamma-2 (Homo sapiens); assay: Additive positive allosteric modulation of GABAA alpha1beta2gamma2 receptor (unknown origin) stably expressed in CHO cells assessed as activation of GABA-induced response at 0.5 to 8 uM in presence of diazepam by FLIPR assay; conditions: filed as positive allosteric modulator, dose 0.5-8 µM
Outline: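 α1β2γ2-CHO cells were run in the FLIPR membrane-potential assay. Activation was the fluorescence change at 270–330 s, normalized to 200 μM GABA. Controls were 2 μM GABA, 200 μM GABA and 0.2% DMSO.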

[4] = molecular target: T2, GABA-A receptor; alpha-1/beta-2/gamma-2 (Homo sapiens); assay: Additive positive allosteric modulation of GABAA alpha1beta2gamma2 receptor (unknown origin) stably expressed in CHO cells assessed as activation of GABA-induced response at 0.5 to 8 uM in presence of etazolate by FLIPR assay; conditions: filed as positive allosteric modulator, dose 0.5-8 µM
Outline: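 In the FLIPR membrane-potential assay on α1β2γ2-CHO cells, compound at 0.5–8.0 μM was tested with etazolate at a fixed concentration (0.78 μM per the methods). 2 μM GABA was added at 295 s. The fluorescence change at 270–330 s was normalized to 200 μM GABA. Controls were 2 μM GABA, 200 μM GABA and 0.2% DMSO.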

[5] = molecular target: T2, GABA-A receptor; alpha-1/beta-2/gamma-2 (Homo sapiens); assay: Positive allosteric modulation of GABAA alpha1beta2gamma2 receptor (unknown origin) stably expressed in CHO cells assessed as activation of GABA-induced response at 10 uM in presence of pregnenolone sulfate by FLIPR assay; conditions: filed as positive allosteric modulator
Outline: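 Compound was held at 10 μM with pregnenolone sulfate at 0.001–10 μM in the FLIPR membrane-potential assay on α1β2γ2-CHO cells, and 2 μM GABA was added at 295 s. The fluorescence change at 270–330 s was normalized to 200 μM GABA. Controls were 2 μM GABA, 200 μM GABA and 0.2% DMSO.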

[6] = molecular target: T2, GABA-A receptor; alpha-1/beta-2/gamma-2 (Homo sapiens); assay: Additive positive allosteric modulation of GABAA alpha1beta2gamma2 receptor (unknown origin) stably expressed in CHO cells assessed as activation of GABA-induced response at 0.5 to 4 uM in presence of allopregnanolone by FLIPR assay; conditions: filed as positive allosteric modulator, dose 0.5-4 µM, DDE = dose-dependent effect
Outline: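 The FLIPR membrane-potential assay used α1β2γ2-CHO cells. Compound was tested at 0.5, 1.0, 2.0 and 4.0 μM together with a fixed 0.25 μM allopregnanolone, and 2 μM GABA was added at 295 s. The fluorescence change at 270–330 s was normalized to 200 μM GABA. Plates included 2 μM GABA, 200 μM GABA and 0.2% DMSO controls.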

| Structure (SMILES) | EC50 [1] | also measured |
| --- | --- | --- |
| C=CCc1ccc(O)c(-c2cc(CC=C)ccc2O)c1 [MAGNOLOL] | 4.8 µM |  |
| C=C/C(C)=C/C[C@]1(C)[C@H](C)C[C@H](O)[C@]23C(=C[C@@H](OC(C)=O)C[C@@H]12)[C@@H](OC(C)=O)O[C@H]3OC(C)=O | 0.5 µM |  |
| CC1=C2[C@H](/C=C(\C)C(=O)O)CC[C@@H](C)[C@H]2CC1 [VALERENIC ACID] | 12.6 µM |  |
| C=C/C(C)=C/C[C@]1(C)[C@H](C)C[C@H](OC(C)=O)[C@]23C(=C[C@@H](OC(C)=O)C[C@@H]12)[C@@H](OC(C)=O)O[C@H]3OC(C)=O | 4.6 µM |  |
| O=C(/C=C/C=C/c1ccc2c(c1)OCO2)N1CCCCC1 [PIPERINE] | 5.8 µM |  |
| C=C/C(C)=C/C[C@]1(C)[C@H](C)C[C@H](OC)[C@]23C(=C[C@@H](OC(C)=O)C[C@@H]12)[C@@H](OC(C)=O)O[C@H]3OC(C)=O | 1.4 µM | Activity [2]: Active; Activity [3]: Active; Activity [4]: Active; Activity [5]: Active; Activity [6]: Dde |
